Source: article PMC9029315 (RSC Advances, 2021)
In brackets after ≈: the same amount, converted by molar mass. Where two headings read alike, the source gives them in different places.

Assays:
M. tb H37Rv strain [1] = conditions: cited from earlier work
healthy cells = conditions: read-out: Cytotoxicity to healthy cells, IC50; cited from earlier work
[2] = test system: KNS42 cells (paediatric GBM); assay: KNS42 cell proliferation assay; format: cell-based; conditions: Homo sapiens, KNS-42, 72 h, read-out: KNS42 prolif., IC50
Procedure, shortened: (§1)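 Human cells were kept at 37 °C, 5% CO2 with pen/strep in RPMI/10% FBS (KNS42, BT-12, BT-16), EMEM/10% FBS (DAOY) or DMEM/15% FBS (HFF1). Seeding was 2000 cells/well (KNS42 4000), followed by overnight attachment. Compound medium (0.5, 1, 2.5, 5, 7.5, 10) or 0.1% DMSO control was then applied for 72 h. MTT absorbance was read at 570/600 nm, background subtracted, and IC50 calculated.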

[3] = target: cannabinoid receptor 2 (CB2); conditions: read-out: CB2 agonistic activity, EC50; cited from earlier work
human THP-1 cells = conditions: cited from earlier work
M. tb H37Rv strain [4] = assay: Anti-TB activity, microplate alamarBlue assay; format: cell-based, Mycobacterium tuberculosis; conditions: H37Rv MIC values converted to μM; for MIC: Mycobacterium tuberculosis, H37RV, read-out: H37Rv, MIC, MABA; for H37Rv, MIC: MABA
Procedure, shortened: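 Whole-cell M. tuberculosis H37Rv growth inhibition by microplate alamarBlue assay. MIC is the lowest concentration giving at least 90% reduction of bacterial growth, averaged over three individual measurements. It was then converted to molar units. Front-line anti-TB drugs served as positive controls.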

Vero cells = assay: Cytotoxicity against Vero cells; format: cell-based; conditions: SI = IC50(Vero)/MIC(H37Rv)
BT12 cells (AT/RT) [5] = assay: BT12 cell viability assay; format: cell-based; conditions: Homo sapiens, BT-12, 72 h, read-out: BT12 viability, IC50
Procedure, shortened: (§2)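 Cultures were grown at 37 °C, 5% CO2 with pen/strep in RPMI/10% FBS (BT-12, BT-16), EMEM/10% FBS (DAOY) or DMEM/15% FBS (HFF1). Cells were plated at 2000 per well and incubated overnight. They were then exposed for 72 h to test compound (0.5–10, six levels) or 0.1% DMSO medium. PrestoBlue fluorescence was read at 560/590 nm, background removed, and IC50 derived.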

BT16 cells (AT/RT) [6] = assay: BT16 cell viability assay; format: cell-based; conditions: Homo sapiens, BT-16, 72 h, read-out: BT16 viability, IC50
Procedure, shortened: as §2

BT12 cells (AT/RT) [7] = assay: BT12 cell proliferation assay; format: cell-based; conditions: Homo sapiens, BT-12, 72 h, read-out: BT12 prolif., IC50
Procedure, shortened: as §1

[8] = test system: HFF1 non-neoplastic human fibroblasts; assay: HFF1 cell proliferation assay; format: cell-based; conditions: HFF-1, 72 h, read-out: HFF1 prolif., IC50
Procedure, shortened: as §1

[9] = test system: DAOY cells (medulloblastoma); assay: DAOY cell proliferation assay; format: cell-based; conditions: Homo sapiens, 72 h, read-out: DAOY prolif., IC50
Procedure, shortened: as §1

[10] = test system: HFF1 non-neoplastic human fibroblasts; assay: HFF1 cell viability assay; format: cell-based; conditions: HFF-1, 72 h, read-out: HFF1 viability, IC50
Procedure, shortened: as §2

[11] = test system: DAOY cells (medulloblastoma); assay: DAOY cell viability assay; format: cell-based; conditions: Homo sapiens, 72 h, read-out: DAOY viability, IC50
Procedure, shortened: as §2

BT16 cells (AT/RT) [12] = assay: BT16 cell proliferation assay; format: cell-based; conditions: Homo sapiens, BT-16, 72 h, read-out: BT16 prolif., IC50
Procedure, shortened: as §1

[13] = test system: carbonic anhydrase 9 (CA9) gene; assay: Transcriptional analysis of KNS42 cells, CA9 expression; format: cell-based, human; conditions: 10 μM, 72 hours, versus untreated, p < 0.01
Procedure, shortened: (§3)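 KNS42 cells in RPMI/10% FBS with pen/strep, 37 °C, 5% CO2, were treated with test compound at 10 for 72 h. Cells were PBS-washed, scraped and pelleted. RNA was TRIzol-extracted, resuspended in DEPC water and quantified by Qubit broad-range assay. Samples underwent DNBSEQ eukaryotic stranded transcriptome resequencing to determine differential expression.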

KNS42 cells = assay: Transcriptional analysis of KNS42 cells, differential gene expression; format: cell-based, human; conditions: 10 μM, 72 hours, fold change ≥ 8, P < 0.05
Procedure, shortened: as §3

[14] = test system: spleen tyrosine kinase (SYK) gene; assay: Transcriptional analysis of KNS42 cells, SYK expression; format: cell-based, human; conditions: 10 μM, 72 hours, versus untreated, p < 0.05
Procedure, shortened: as §3

Row | Compound | IC50 [2] | MIC (M. tb H37Rv strain [4]) | H37Rv, MIC (M. tb H37Rv strain [4]) | also measured
1 | Cc1cc(C)c2cc(C(=O)NC34CC5CC(CC(C5)C3)C4)[nH]c2c1 [Compound 2, N-(1-adamantyl)-4,6-dimethylindole-2-carboxamide] |  |  |  | MIC (M. tb H37Rv strain [1]): 0.012 µM (≈ 0.00387 µg/mL); IC50 (healthy cells): > 200 µM
2 | O=C(NC12CC3CC(CC(C3)C1)C2)c1cc2ccccc2[nH]1 [Compound 3, N-(1-adamantyl)-indole-2-carboxamide] | > 10 µM |  |  | EC50 [3]: 0.98 µM; Cytotoxicity against human THP-1 cells (human THP-1 cells): non-cytotoxic up to 50
3 | CC(NC(=O)c1cc2ccccc2[nH]1)C12CC3CC(CC(C3)C1)C2 (centres unmarked) [Compound 8a, N-(1-(Adamantan-1-yl)ethyl)-1H-indole-2-carboxamide] | > 10 µM | 6.2 µM (≈ 2 µg/mL) |  | H37Rv, MIC (M. tb H37Rv strain [1]): > 15.5 µM
4 | COc1cccc2[nH]c(C(=O)NC(C)C34CC5CC(CC(C5)C3)C4)cc12 (centres unmarked) [Compound 8b, N-(1-(Adamantan-1-yl)ethyl)-4-methoxy-1H-indole-2-carboxamide] | > 10 µM |  |  | 
5 | COc1ccc2[nH]c(C(=O)NC(C)C34CC5CC(CC(C5)C3)C4)cc2c1 (centres unmarked) [Compound 8c, N-(1-(Adamantan-1-yl)ethyl)-5-methoxy-1H-indole-2-carboxamide] | > 10 µM | < 6 µM | 5.67 µM | 
6 | Cc1ccc2[nH]c(C(=O)NC(C)C34CC5CC(CC(C5)C3)C4)cc2c1 (centres unmarked) [Compound 8d, N-(1-(Adamantan-1-yl)ethyl)-5-methyl-1H-indole-2-carboxamide] | > 10 µM | 2.97 µM (≈ 0.999 µg/mL) |  | 
7 | CC(NC(=O)c1cc2cc(Cl)ccc2[nH]1)C12CC3CC(CC(C3)C1)C2 (centres unmarked) [Compound 8e, N-(1-(Adamantan-1-yl)ethyl)-5-chloro-1H-indole-2-carboxamide] | > 10 µM |  |  | 
8 | CC(NC(=O)c1cc2ccc(Br)cc2[nH]1)C12CC3CC(CC(C3)C1)C2 (centres unmarked) [Compound 8f, N-(1-(Adamantan-1-yl)ethyl)-6-bromo-1H-indole-2-carboxamide] | > 10 µM | 0.62 µM (≈ 0.249 µg/mL) |  | SI (selectivity index) (Vero cells): 64
9 | CC(NC(=O)c1cc2c(Cl)cc(Cl)cc2[nH]1)C12CC3CC(CC(C3)C1)C2 (centres unmarked) [Compound 8g, N-(1-(Adamantan-1-yl)ethyl)-4,6-dichloro-1H-indole-2-carboxamide] | > 10 µM | 0.32 µM (≈ 0.125 µg/mL) |  | SI (selectivity index) (Vero cells): 128
10 | CC(NC(=O)c1cc2c(F)cc(F)cc2[nH]1)C12CC3CC(CC(C3)C1)C2 (centres unmarked) [Compound 8h, N-(1-(Adamantan-1-yl)ethyl)-4,6-difluoro-1H-indole-2-carboxamide] | > 10 µM |  |  | 
11 | O=C(NCc1ccccc1)c1cc2c(F)cc(F)cc2[nH]1 [Compound 9a, N-Benzyl-4,6-difluoro-1H-indole-2-carboxamide] | 9.85 µM | > 112 µM | >112 µM | IC50 (BT12 cells (AT/RT) [5]): 0.89 µM; IC50 (BT16 cells (AT/RT) [6]): 1.81 µM; IC50 (BT12 cells (AT/RT) [7]): 7.44 µM; IC50 [8]: 65 µM; IC50 [9]: > 10 µM; IC50 [10]: 119 µM; IC50 [11]: > 10 µM; IC50 (BT16 cells (AT/RT) [12]): 6.06 µM
12 | O=C(NNc1ccccc1)c1cc2c(F)cc(F)cc2[nH]1 [Compound 9b, 4,6-Difluoro-N′-phenyl-1H-indole-2-carbohydrazide] | > 10 µM | > 96 µM | >111 µM | 
13 | O=C(NC(=O)c1cc2c(F)cc(F)cc2[nH]1)c1cccc(F)c1 [Compound 11a, 4,6-Difluoro-N-(3-fluorobenzoyl)-1H-indole-2-carboxamide] | > 10 µM | > 96 µM | >101 µM | 
14 | O=C(NC(=O)c1cc2c(F)cc(F)cc2[nH]1)c1cccc(Cl)c1 [Compound 11b, N-(3-Chlorobenzoyl)-4,6-difluoro-1H-indole-2-carboxamide] | > 10 µM |  | >96 µM | 
15 | O=C(c1cc2c(F)cc(F)cc2[nH]1)N1CCNCC1 [Compound 14, (4,6-Difluoro-1H-indol-2-yl)(piperazin-1-yl)methanone] | > 10 µM | > 121 µM | >121 µM | 
16 | O=C(c1cc2c(F)cc(F)cc2[nH]1)N1CCN(C(=O)C23CC4CC(CC(C4)C2)C3)CC1 [Compound 15, (Adamantan-1-yl)(4-(4,6-difluoro-1H-indole-2-carbonyl)piperazin-1-yl)methanone] | 6.62 µM |  | >75 µM | IC50 (BT12 cells (AT/RT) [5]): 3.16 µM; IC50 (BT16 cells (AT/RT) [6]): 5.89 µM; Downregulation of CA9 expression [13]: 15 fold; Number of genes with downregulated expression (KNS42 cells): 9 genes; IC50 (BT12 cells (AT/RT) [7]): > 10 µM; IC50 [8]: 17.4 µM; IC50 [9]: > 10 µM; IC50 [10]: 19.4 µM; IC50 [11]: > 10 µM; IC50 (BT16 cells (AT/RT) [12]): > 10 µM; Downregulation of SYK expression [14]: 9 fold
17 | O=C(NC12CC3CC(CC(C3)C1)C2)c1ccc(NC(=O)c2cc3c(F)cc(F)cc3[nH]2)cc1 [Compound 20, N-(4-((Adamantan-1-yl)carbamoyl)phenyl)-4,6-difluoro-1H-indole-2-carboxamide] | > 10 µM | > 71 µM | >71 µM | 
18 | CC[C@@H](CO)NCCN[C@@H](CC)CO [EMB, ethambutol] |  |  |  | H37Rv, MIC (M. tb H37Rv strain [1]): 1 (ref. [6]) μg mL^−1
19 | NNC(=O)c1ccncc1 [INH, isoniazid] |  |  |  | H37Rv, MIC (M. tb H37Rv strain [1]): 0.04 (ref. [6]) μg mL^−1
